Screens: PubChem BioAssay, The Scripps Research Institute Molecular Screening Center
Sampled rows, rich in hits. Any-hit rate of the full collection: about 1.9%.
CHRM4 agonist = CHRM4 agonism in calcium assay; P08173; CHO-K1 hM4/Gqi5, Fluo-8 calcium fluorescence; vehicle 0%, full acetylcholine response 100%; hit rate 0.14% among 360,000; activation, % at 3 µM;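 active means activation above the run mean over all test wells plus 3 SD, cut at about 32% in these data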;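 further: peak over basal fluorescence ratio per well then scaled between controls; 0% = DMSO wells and 100% = acetylcholine at EC100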
Target sequence (P08173 whole entry, looked up): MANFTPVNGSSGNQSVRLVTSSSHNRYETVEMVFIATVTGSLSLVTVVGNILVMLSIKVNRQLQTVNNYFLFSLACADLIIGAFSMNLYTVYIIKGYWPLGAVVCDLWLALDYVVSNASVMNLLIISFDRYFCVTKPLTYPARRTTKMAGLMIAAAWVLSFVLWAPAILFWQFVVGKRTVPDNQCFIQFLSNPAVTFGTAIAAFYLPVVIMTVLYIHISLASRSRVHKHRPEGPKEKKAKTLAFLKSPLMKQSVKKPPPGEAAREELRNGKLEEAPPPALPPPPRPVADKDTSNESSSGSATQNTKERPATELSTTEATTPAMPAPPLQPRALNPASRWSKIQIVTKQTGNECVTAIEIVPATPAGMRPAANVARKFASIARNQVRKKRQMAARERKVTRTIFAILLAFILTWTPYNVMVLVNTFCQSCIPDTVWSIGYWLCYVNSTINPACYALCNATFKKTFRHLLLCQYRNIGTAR
M4 antag = blocks acetylcholine activation of human M4 receptor; CHO-hM4 cells, ACh EC80, Fluo-8 calcium fluorescence; hit rate 0.73% among 360,000; P08173; AID 624125; inhibition, % at 3 µM;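 active means inhibition above its plate's cutoff, the mean inhibition of sample wells plus 3 SD, cut at about 27% in these data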;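 further: 0% = acetylcholine EC80 with DMSO and 100% = DMSO without agonist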
CHRM5 agonist = agonists of human muscarinic M5 receptor (CHRM5). P08912. CHO-K1 hM5 cells, Fluo-8 calcium fluorescence; 0% DMSO wells, 100% maximal acetylcholine response. activation, % at 3 µM. hit rate 0.19% among 360,000. AID 624037;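 active means activation above the run's mean over test compounds plus 3 SD, cut at about 23% in these data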;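 further: signal is peak over basal fluorescence ratio across the kinetic read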
CHRM5 antagonist = antagonists of human muscarinic M5 receptor (CHRM5); P08912; CHO-hM5 cells, Fluo-8 calcium fluorescence, ACh EC80; inhibition, % at 3 µM; hit rate 0.59% among 360,000; AID 624040;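 active means inhibition above a per-plate cutoff, the mean of that plate's test compounds plus 3 SD, cut at about 27% in these data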;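 further: 0% = acetylcholine EC80 with DMSO and 100% = DMSO without agonist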
M5 PAM = CHRM5 positive allosteric modulation; CHO-K1 hM5, Fluo-8 calcium, ACh EC20 PAM; 0% = ACh EC20, 100% = ACh EC100; hit rate 0.3% among 360,000; P08912; AID 624038; activation, % at 3 µM;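 active means activation above the run cutoff, the mean activation of all test compounds plus 3 SD, cut at about 18% in these data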
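Test system: CHO-K1 hM5 cells / Doses: single-point, 3 µM nominal / Times: Post-acetylcholine fluorescence recording 140 s / Technique: Fluo-8 calcium fluorescence / Measure: Max/basal fluorescence ratio as % of EC20–EC100 ACh window / Benchmarks: low control EC20 acetylcholine (0%), high control EC100 acetylcholine (100%) / Replicates: one well per compound, no replicates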
M4 PAM = potentiates acetylcholine response at human M4 receptor | CHO-K1 hM4/Gqi5, Fluo-8 calcium fluorescence, ACh EC20; 0% = ACh EC20, 100% = maximal ACh | hit rate 0.4% among 360,000 | activation, % at 3 µM | P08173;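 active means activation above its plate's cutoff, the mean activation of sample wells plus 3 SD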
Numbers without * were called inactive.

Screening O=C(c1[nH]c(C(F)(F)F)nc1-c1ccccc1)N1CCN(c2ncc(C(F)(F)F)cc2Cl)CC1 returned CHRM4 agonist 37*, M4 antag 22, CHRM5 agonist 16, CHRM5 antagonist 13, M5 PAM -3 and M4 PAM -8.
For Cc1ccc(S(=O)(=O)NCCC(=O)OCc2ccc([N+](=O)[O-])cc2)cc1C the results were CHRM4 agonist 10, M4 antag 4, CHRM5 agonist 5, CHRM5 antagonist 13, M5 PAM -16 and M4 PAM -7.
Screening Oc1ccc(Nc2nc(-c3ccc(O)cc3)cs2)cc1 returned CHRM4 agonist 0, M4 antag -2, CHRM5 agonist 1, CHRM5 antagonist 0, M5 PAM 12 and M4 PAM 34*.
For Cc1cccc(C)c1NC(=O)C1(C)CN(S(C)(=O)=O)CC(=O)N1CCc1ccccc1F (stereo unspecified) the results were CHRM4 agonist 4, M4 antag -13, CHRM5 agonist 5, CHRM5 antagonist 2, M5 PAM -6 and M4 PAM 9.
`COc1ccccc1C1(O)C(=O)Nc2ccccc21` (stereo unspecified) gave CHRM4 agonist 2, M4 antag -13, CHRM5 agonist -3, CHRM5 antagonist 3, M5 PAM 3 and M4 PAM 15*.
Screening CCC(OC(=O)c1ccco1)C(=O)NCc1ccc2c(c1)OCO2 (stereo unspecified) returned CHRM4 agonist 2, M4 antag -26, CHRM5 agonist -1, CHRM5 antagonist 3, M5 PAM -2 and M4 PAM 19*.
`Cc1cc(C)nc(NS(=O)(=O)c2ccc(NC(=O)c3cccc(N4C(=O)CCC4=O)c3)cc2)n1` gave CHRM4 agonist 2, M4 antag 6, CHRM5 agonist 3, CHRM5 antagonist 20, M5 PAM 8 and M4 PAM 25*.
`COC(=O)[C@@]12C[C@@H](CC(=O)NCCC(C)C)C(=O)N(CCc3ccc(OC)c(OC)c3)C1=CCC(C)(C)C2` gave CHRM4 agonist 11, M4 antag -16, CHRM5 agonist -1, CHRM5 antagonist 3, M5 PAM -5 and M4 PAM 5.
For O=C(Nc1ccc(N2CCCCCC2)cc1)c1cccc(S(=O)(=O)N2CCOCC2)c1 the results were CHRM4 agonist 11, M4 antag 2, CHRM5 agonist 4, CHRM5 antagonist 11, M5 PAM -12 and M4 PAM -8.
Fc1ccccc1CN1CCCCCCC1 was read as CHRM4 agonist 0, M4 antag -2, CHRM5 agonist -4, CHRM5 antagonist -6, M5 PAM 2 and M4 PAM 1.
For CCc1nnc(NC(=O)CN2C(=O)NC3(CCCC3)C2=O)s1 the results were CHRM4 agonist 0, M4 antag 8, CHRM5 agonist 1, CHRM5 antagonist 12, M5 PAM -4 and M4 PAM -2.
O=C(CCc1nc2ccccc2c(=O)[nH]1)N1CCN(C/C=C/c2ccccc2)CC1 was read as CHRM4 agonist 14, M4 antag 4, CHRM5 agonist -1, CHRM5 antagonist 28*, M5 PAM -16 and M4 PAM -23.
For CC1(C(=O)NS(=O)(=O)c2ccc(F)cc2F)CCN1C(=O)Cc1ccc(Cl)cc1Cl (stereo unspecified) the results were CHRM4 agonist 0, M4 antag 0, CHRM5 agonist 1, CHRM5 antagonist 11, M5 PAM -6 and M4 PAM 1.
For CN1CCC(=NNC(=O)C(=O)Nc2cccc(Br)c2)CC1 the results were CHRM4 agonist 1, M4 antag -2, CHRM5 agonist 1, CHRM5 antagonist 32*, M5 PAM -15 and M4 PAM 0.
Screening C=CC[C@@H](CC(=O)N[C@@H](CO)Cc1ccccc1)C(=O)N[C@@H](C)COC(=O)[C@@H](CC=C)Cc1ccc(F)cc1 returned CHRM4 agonist 4, M4 antag -10, CHRM5 agonist -1, CHRM5 antagonist 18, M5 PAM -9 and M4 PAM 11.
Screening C=CCn1c(O)c(N=Nc2ccccc2[N+](=O)[O-])c2ccccc21 returned CHRM4 agonist 0, M4 antag -4, CHRM5 agonist 0, CHRM5 antagonist -5, M5 PAM 1 and M4 PAM 2.
